One test has as its target T1, Adenosine receptor A1 (Rattus norvegicus) (UniProt P25099).
T1 sequence (whole entry): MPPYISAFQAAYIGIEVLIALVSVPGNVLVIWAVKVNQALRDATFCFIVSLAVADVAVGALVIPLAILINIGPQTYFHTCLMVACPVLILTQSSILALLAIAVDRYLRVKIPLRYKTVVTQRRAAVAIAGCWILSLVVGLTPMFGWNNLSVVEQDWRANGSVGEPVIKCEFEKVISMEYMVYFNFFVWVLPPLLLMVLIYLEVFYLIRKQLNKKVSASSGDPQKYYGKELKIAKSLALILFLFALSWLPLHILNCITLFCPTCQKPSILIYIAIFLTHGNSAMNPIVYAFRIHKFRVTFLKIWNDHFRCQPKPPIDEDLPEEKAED
Put plainly: Agonistic activity expressed as the amount of [35S]-GTP gamma-S bound +1 uM CPA at rat Adenosine A1 receptor. Format: functional.
Conditions: not given
The gist of the method: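 Rat cortex membranes (2 µg protein) were incubated with 10 µM GDP and 100 mM NaCl for 90 min at 25 °C. Mean ±SEM, n=3.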
Turning to `OC[C@H]1O[C@@H](n2cnc3c(NC4CCCC4)ncnc32)[C@H](O)[C@@H]1O`, the Activity was 100.

In another test the target is T2, Adenosine receptor A1 (Homo sapiens) (UniProt P30542).
T2 sequence (whole entry): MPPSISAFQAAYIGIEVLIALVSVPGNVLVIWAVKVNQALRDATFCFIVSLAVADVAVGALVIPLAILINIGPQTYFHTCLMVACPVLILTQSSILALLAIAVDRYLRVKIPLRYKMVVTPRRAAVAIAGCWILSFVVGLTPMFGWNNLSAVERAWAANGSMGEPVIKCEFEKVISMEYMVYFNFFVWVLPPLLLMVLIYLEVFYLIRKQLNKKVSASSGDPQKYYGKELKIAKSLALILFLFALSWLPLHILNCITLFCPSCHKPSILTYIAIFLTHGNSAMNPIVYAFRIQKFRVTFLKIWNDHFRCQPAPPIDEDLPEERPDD
Put plainly: Inhibition of Forskolin (10 nM) induced cAMP production at human Adenosine A1 receptor (compared to CPA in CHO cells). Particulars: in the assay text read “10 µM” for “10 nM”. The class given is cell-based. The gist of the method:
(§1)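 Cells expressing the human receptor (A1 in CHO) were grown overnight as monolayers and kept in DMEM/HEPES at pH 7.4. […] Forskolin was added at 10 µM (final) for 15 min. cAMP was measured by binding-protein assay. […] Mean ±SEM, n=3.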
`CCOC[C@H]1O[C@@H](n2cnc3c(N)ncnc32)[C@H](O)[C@@H]1O` showed an inhibition of 57%. Same read-out and setting: to `COC[C@H]1O[C@@H](n2cnc3c(N)nc(Cl)nc32)[C@H](O)[C@@H]1O` belongs 78%; to `CCOC[C@H]1O[C@@H](n2cnc3c(NC4CCCC4)nc(Cl)nc32)[C@H](O)[C@@H]1O`, 62%; to `CCOC[C@H]1O[C@@H](n2cnc3c(NCc4cccc(I)c4)ncnc32)[C@H](O)[C@@H]1O`, 6%. Still for that read-out and setting: to `O[C@@H]1[C@H](O)[C@@H](COC2CC2)O[C@H]1n1cnc2c(NC3CCCC3)ncnc21` belongs 62%; to `O[C@@H]1[C@H](O)[C@@H](COC2CC2)O[C@H]1n1cnc2c(NC3CCCC3)nc(Cl)nc21`, 43%. Still for that read-out and setting: to `Nc1ncnc2c1ncn2[C@@H]1O[C@H](COC2CC2)[C@@H](O)[C@H]1O` belongs 61%; to `COC[C@H]1O[C@@H](n2cnc3c(NCc4cccc(I)c4)ncnc32)[C@H](O)[C@@H]1O`, 53%; to `COC[C@H]1O[C@@H](n2cnc3c(NC4CCCC4)ncnc32)[C@H](O)[C@@H]1O`, 74%. With `COC[C@H]1O[C@@H](n2cnc3c(NC4CCCC4)nc(Cl)nc32)[C@H](O)[C@@H]1O`, the inhibition was 73%.

`CCOC[C@H]1O[C@@H](n2cnc3c(N)nc(Cl)nc32)[C@H](O)[C@@H]1O` showed an inhibition of 67%. Same read-out and setting: to `Nc1nc(Cl)nc2c1ncn2[C@@H]1O[C@H](COC2CC2)[C@@H](O)[C@H]1O` belongs 49%.

In turn, `CCOC[C@H]1O[C@@H](n2cnc3c(NC4CCCC4)ncnc32)[C@H](O)[C@@H]1O` registered an inhibition of 69%. The same measure, in the same setting: to `COC[C@H]1O[C@@H](n2cnc3c(NCc4cccc(I)c4)nc(Cl)nc32)[C@H](O)[C@@H]1O` belongs 37%.

In the next test the target is T2, Adenosine receptor A1 (Homo sapiens). Put plainly: Inhibition of 10 nM Forskolin-induced cAMP production at human Adenosine A1 receptor compared to CPA in CHO cells. Format: functional, cell-based. The note with it: in the assay text read “10 µM” for “10 nM”. The gist of the method: as §1
Consider `COC[C@H]1O[C@@H](n2cnc3c(N)ncnc32)[C@H](O)[C@@H]1O`, for which the inhibition stood at 75%. On the same count and under the same terms, to `OC[C@H]1O[C@@H](n2cnc3c(NC4CCCC4)ncnc32)[C@H](O)[C@@H]1O` belongs 69%.

The next test concerns the target T3, Adenosine receptor A3 (Homo sapiens) (UniProt P0DMS8).
T3 sequence (whole entry): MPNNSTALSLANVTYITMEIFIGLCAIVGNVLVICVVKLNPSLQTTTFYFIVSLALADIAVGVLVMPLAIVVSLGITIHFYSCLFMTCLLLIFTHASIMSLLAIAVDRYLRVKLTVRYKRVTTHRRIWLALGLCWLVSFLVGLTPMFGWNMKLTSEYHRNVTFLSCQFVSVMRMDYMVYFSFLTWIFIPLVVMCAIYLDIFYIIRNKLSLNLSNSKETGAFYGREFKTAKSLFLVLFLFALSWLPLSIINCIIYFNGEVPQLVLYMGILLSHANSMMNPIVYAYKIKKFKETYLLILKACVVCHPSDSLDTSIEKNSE
Briefly: Agonistic activity expressed as the amount of [35S]GTP gamma-S bound +1 uM NECA at adenosine A3 receptor. Format: functional.
Conditions: not given
The gist of the method: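 Human A3 receptor in CHO-cell membranes (1–1.5 µg) was incubated with 1 µM GDP and no NaCl for 90 min at 25 °C. Mean ±SEM, n=3.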
For the molecule `CCNC(=O)[C@H]1O[C@@H](n2cnc3c(N)ncnc32)[C@H](O)[C@@H]1O`, the Activity was 100.

In another test the target is T3, Adenosine receptor A3 (Homo sapiens). Put plainly: Agonistic activity expressed as the amount of [35S]GTP gamma-S bound at adenosine A3 receptor. The class given is functional.
Conditions: not given
The gist of the method:
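Membranes from CHO cells expressing the human A3 receptor (1–1.5 µg protein) were incubated with 1 µM GDP and no NaCl for 90 min at 25 °C. Mean ±SEM, n=3.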
For `CCNC(=O)[C@H]1O[C@@H](n2cnc3c(N)ncnc32)[C@H](O)[C@@H]1O`, the Activity is 100.

The next test concerns the target T1, Adenosine receptor A1 (Rattus norvegicus). Put plainly: Agonistic activity expressed as the amount of [35S]-GTP gamma-S bound at rat Adenosine A1 receptor. The class given is functional.
Conditions: not given
The gist of the method:
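[35S]GTPγS binding used 2 µg of rat cortex membrane protein with 10 µM GDP and 100 mM NaCl, incubated 90 min at 25 °C. Mean ±SEM, n=3.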
`OC[C@H]1O[C@@H](n2cnc3c(NC4CCCC4)ncnc32)[C@H](O)[C@@H]1O` returned an Activity of 100.

Source of the values: ChEMBL document CHEMBL1134582 (J Med Chem, 2001).
